Experimental data reported in ChEMBL document CHEMBL4808178 (J Med Chem, 2021).
pIC50: −log10 of the molar value. Active and inactive are the calls of the source. The calls are words filed in the database; no cut-off is given here.

Tests used:
[1] = Toxicity in BALB/c mouse xenografted with human HCT116 cells assessed as effect on kidney tissue at 60 to 90 mg/kg, po administered twice daily for 4 weeks and measured every 3 days by HE staining based assay; format: organism-based, HCT-116; details: in vivo, 672 h, dose 60-90 mg/kg
Outline: (§1)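 Male 5-week BALB/c nude mice (16−18 g), 0.2 mL of 5 × 10⁷ cells/mL HCT-116 injected into right armpit; at ~100 mm³ randomized, 5/group; intragastric 60 or 90 mg/kg twice daily for 4 weeks; tumor volume and body weight every 3 days; after sacrifice heart, liver, spleen, lung, kidney HE-stained.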

HCT-116 [2] = experiment: Inhibition of cell stemness in human HCT116 cells assessed as morphological alterations at 5 uM after 10 days by microscopic analysis; format: functional, cell-based; details: time 10.0 day
Outline: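 Sorted ALDH⁺ HCT-116 cells, 800/well, in serum-free DMEM with B27 (1:50), EGF 20 ng/mL, β-FGF 10 ng/mL; co-incubated with compound (5 μM) or DMSO vehicle for 10 days; sphere number, diameter and morphology scored from microscopy images; mean ± SD, n = 3.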

[3] = Toxicity in BALB/c mouse xenografted with human HCT116 cells assessed as change in body weight at 60 to 90 mg/kg, po administered twice daily for 4 weeks and measured every 3 days; format: organism-based, HCT-116; details: in vivo, 672 h, dose 60-90 mg/kg; outline: as §1
HCT-116 [4] = experiment: Effect on Wnt/beta-Catenin signaling in human HCT116 cells assessed as downregulation of beta-catenin protein level at 5 to 20 uM after 24 hrs by Western blotting analysis; format: functional, cell-based; details: dose 5-20 µM
Outline: (§2)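 HCT-116 cells at 2 × 10⁵ cells/mL in DMEM/10% FBS, grown 12 h at 37 °C, then treated 24 h (vehicle DMSO). Lysates quantified by BCA, run on 10% SDS-PAGE, PVDF transfer, blocked in 5% milk/TBST, primary antibodies 4 °C overnight, HRP secondary 2 h, chemiluminescent detection; normalized to β-actin, n = 3.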

HCT-116 [5] = experiment: Inhibition of cell stemness in human HCT116 cells assessed as inhibition of CD44+/CD133+ expression at 20 uM after 24 hrs by flow cytometry analysis; format: functional
Outline: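 ALDH⁺ HCT-116 subpopulation sorted by flow cytometry; 2 × 10⁵ cells/well seeded overnight at 37 °C, 5% CO₂; treated 20 μM for 24 h (vehicle DMSO); stained with PE anti-CD133 and FITC anti-CD44 30 min; CD44⁺/CD133⁺ read by flow cytometry.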

HCT-116 [6] = experiment: Induction of apoptosis in human HCT116 cells assessed as necrotic cells at 20 uM after 24 hrs by annexin V-FITC/propidium iodide staining based flow cytometry (reference value: 5.6%); format: functional
HCT-116 [7] = experiment: Induction of apoptosis in human HCT116 cells assessed as reduction in Bcl2 protein expression at 20 uM incubated for 24 hrs by Western blot analysis; format: functional, cell-based; outline: as §2
HCT-116 [8] = experiment: Cytotoxicity against human HCT-116 cells assessed as reduction in cell viability incubated for 72 hrs by MTT assay; format: functional, cell-based; details: HCT-116, 72 h
Outline: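 About 5 × 10³ cells/well, seeded overnight at 37 °C, 5% CO₂, in DMEM or RPMI-1640 with 10% FBS and antibiotics. DMSO-dissolved compounds diluted in medium, exposure 72 h.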

[9] = AUC(0 to infinity) in Sprague-Dawley rat at 25 mg/kg, po measured up to 48 hrs by LC-MS/MS analysis; format: ADME, organism-based; design: route oral, dose 25 mg/kg, time <=48; details: in vivo
Outline: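 Overnight-fasted male SD rats (about 250−270 g), three per group, single oral 25 mg/kg; test compound suspended in 5% CMC-Na, control as sodium salt in phosphate buffer. Blood sampled 0.25–48 h, plasma by centrifugation, stored −40 °C, quantified by LC−MS/MS against plasma standard curve (3–3000 ng/mL) with internal standard; model-fitted PK parameters.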

HCT-116 [10] = experiment: Antitumor activity against human HCT116 cells xenografted in BALB/c athymic nude mouse assessed as tumor growth inhibition at 60 mg/kg, po administered twice daily for 4 weeks and measured every 3 days; format: functional; details: HCT-116, po, 672 h, read-out: TGI
Outline: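 Male BALB/c athymic nude mice, 5 weeks old, 16−18 g, given 0.2 mL of 5 × 10⁷ cells/mL HCT-116 in right armpit. At about 100 mm³, randomized to groups of five; intragastric dosing twice daily for 4 weeks. Tumor volume and body weight every 3 days; tumors weighed after sacrifice; organs HE-stained.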

[11] = molecular target: T1, Tyrosine-protein kinase ZAP-70 (Homo sapiens) (UniProt P43403); experiment: Inhibition of ZAP70 (unknown origin) assessed as residual activity at 1 uM relative to control
T1 sequence (whole entry): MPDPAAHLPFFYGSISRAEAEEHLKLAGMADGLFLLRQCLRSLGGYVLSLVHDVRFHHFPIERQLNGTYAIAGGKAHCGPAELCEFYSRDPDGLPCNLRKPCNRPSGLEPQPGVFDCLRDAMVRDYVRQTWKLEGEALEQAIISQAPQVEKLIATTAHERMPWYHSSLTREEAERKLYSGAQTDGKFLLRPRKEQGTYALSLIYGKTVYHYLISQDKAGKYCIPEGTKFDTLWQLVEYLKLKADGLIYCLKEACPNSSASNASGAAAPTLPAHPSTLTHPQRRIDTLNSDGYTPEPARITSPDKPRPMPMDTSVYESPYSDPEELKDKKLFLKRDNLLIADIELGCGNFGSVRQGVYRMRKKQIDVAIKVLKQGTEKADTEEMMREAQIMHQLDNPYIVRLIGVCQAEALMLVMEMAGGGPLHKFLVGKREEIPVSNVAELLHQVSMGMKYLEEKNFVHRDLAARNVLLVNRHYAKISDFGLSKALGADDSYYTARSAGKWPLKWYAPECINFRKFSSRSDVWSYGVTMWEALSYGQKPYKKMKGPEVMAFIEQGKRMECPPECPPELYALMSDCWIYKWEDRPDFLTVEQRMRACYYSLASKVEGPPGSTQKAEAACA
Outline: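 Commercial profiling service against a 208-kinase panel; single concentration 1 μmol/L; residual kinase activity expressed relative to control.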

[12] = molecular target: Dual specificity protein kinase CLK2 (Homo sapiens, UniProt P49760); experiment: Inhibition of CLK2 (unknown origin) assessed as residual activity at 1 uM relative to control
Chain of Dual specificity protein kinase CLK2 (P49760 whole entry, looked up): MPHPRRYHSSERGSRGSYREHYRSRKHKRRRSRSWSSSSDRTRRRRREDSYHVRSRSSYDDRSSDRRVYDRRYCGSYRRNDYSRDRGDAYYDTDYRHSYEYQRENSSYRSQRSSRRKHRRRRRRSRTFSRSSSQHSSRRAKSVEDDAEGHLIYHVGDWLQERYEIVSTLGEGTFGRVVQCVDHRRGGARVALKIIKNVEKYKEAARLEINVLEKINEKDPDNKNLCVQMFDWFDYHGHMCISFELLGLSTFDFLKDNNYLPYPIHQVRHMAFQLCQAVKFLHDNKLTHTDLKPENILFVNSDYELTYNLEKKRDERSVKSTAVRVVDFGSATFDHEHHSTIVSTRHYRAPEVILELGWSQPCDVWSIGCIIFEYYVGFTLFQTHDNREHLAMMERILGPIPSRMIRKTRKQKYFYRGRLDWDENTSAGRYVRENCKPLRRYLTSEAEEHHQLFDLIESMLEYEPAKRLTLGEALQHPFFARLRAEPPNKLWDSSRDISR
Outline: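 Single-concentration screen at 1 μmol/L against a panel of 208 kinases, run as a commercial service; activity expressed relative to control.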

[13] = MRT(0 to infinity) in Sprague-Dawley rat at 25 mg/kg, po measured up to 48 hrs by LC-MS/MS analysis; format: ADME, organism-based; details: in vivo
Outline: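 Overnight-fasted male SD rats (250−270 g, n = 3/group), single oral 25 mg/kg in 5% CMC-Na (reference sodium salt in phosphate buffer); plasma at 0.25–48 h (12 timepoints), stored −40 °C; LC−MS/MS with internal-standard calibration 3–3000 ng/mL; parameters fitted by model.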

HCT-116 [14] = experiment: Induction of apoptosis in human HCT116 cells assessed as necrotic cells at 5 uM after 24 hrs by annexin V-FITC/propidium iodide staining based flow cytometry (reference value: 5.6%); format: functional
[15] = Toxicity in BALB/c mouse xenografted with human HCT116 cells assessed as effect on liver tissue at 60 to 90 mg/kg, po administered twice daily for 4 weeks and measured every 3 days by HE staining based assay; format: organism-based, HCT-116; details: in vivo, 672 h, dose 60-90 mg/kg; outline: as §1

AUC(0-inf) [9]: 41500 ng·h/mL
Activity [11]: 26%
Activity [12]: 22.1%
MRT inf [13]: 6.26 h
SMILES: O=C(NCCO)c1ccc2c(c1)nc(Nc1cccc(Cl)c1)c1ccncc12
Activity [1]: Non-Toxic
inhibition (HCT-116 [2]): Active
Activity [3]: Non-Toxic
Activity (HCT-116 [4]): Active
inhibition at 20 µM (HCT-116 [5]): 84%
Activity (HCT-116 [6]): 8.7%
Activity (HCT-116 [7]): Active
pIC50 (HCT-116 [8]): 5.51
inhibition in vivo at 60 mg/kg (HCT-116 [10]): 59%
Activity (HCT-116 [14]): 7%
Activity [15]: Non-Toxic
